Results pooled from the literature.
Protocols differ between the studies behind these lines.
PIK3CD: Phosphatidylinositol 4,5-bisphosphate 3-kinase catalytic subunit delta isoform (PIK3CD, Homo sapiens, UniProt O00329)
COQ8A: Atypical kinase COQ8A, mitochondrial (COQ8A, Homo sapiens, UniProt Q8NI60)
ATP2A1: Sarcoplasmic/endoplasmic reticulum calcium ATPase 1 (ATP2A1, Oryctolagus cuniculus, UniProt P04191)
NTSR1: Neurotensin receptor type 1 (NTSR1, Homo sapiens, UniProt P30989)
NR3C2: Mineralocorticoid receptor (NR3C2, Homo sapiens, UniProt P08235)

`Cc1nc(Nc2ccc3c(c2)CC(=O)N3)c2ccccc2n1` has an IC50 of 397 nM (PIK3CD; enzyme activity, inhibitor, ADP detection).
The IC50 of `COc1ccc2c(c1)CCc1c-2n[nH]c1C(=O)N1CCc2nc3cc(-c4ccccc4)[nH]n3c(=O)c2C1` is reported as 2730 nM (COQ8A; ligand displacement, TR-FRET).
The Kd of `COc1cc(/C=C/C(=O)CC(=O)/C=C/c2ccc(O)c(OC)c2)ccc1O` is reported as 6800 nM (ATP2A1; binding, fluorescence; pH 7.2).
With `COc1ccccc1C1CCN(c2nc(C3(C)CCCC3)nc3ccc(N(C)CCO)cc23)CC1` the EC50 was 40200 nM (NTSR1; β-arrestin recruitment, agonist).
The IC50 of `O=C(Nc1nc2n(n1)C(c1ccc(F)cc1)C=C(c1ccccc1)N2)c1cccc([N+](=O)[O-])c1` (stereo not shown) is reported as 3850 nM (COQ8A; ligand displacement, TR-FRET).
With `CC(C)(C)OC(=O)N1CCN(Cc2ccn(Cc3ccc(Cl)cc3)c(=O)c2O)CC1` the IC50 was 6180 nM (Lysine-specific demethylase 4E (KDM4E, Homo sapiens, UniProt B2RXH2); enzyme activity, inhibitor, AlphaScreen).
For `Cc1nc(Nc2ccc3c(c2)C(C)(C)C(=O)N3)c2ccccc2n1`, the IC50 was > 1000 nM (PIK3CD; enzyme activity, inhibitor, ADP detection).
The Kd of `COc1cc(/C=C/C(O)=C/C(=O)/C=C/c2ccc(O)cc2)ccc1O` is reported as 8000 nM (ATP2A1; binding, fluorescence; pH 7.2).
The IC50 of `Cc1ccc2c(=O)cc(C(=O)Nc3c(C(=O)c4ccc(F)cc4)oc4ccccc34)oc2c1C` is reported as 9680 nM (COQ8A; ligand displacement, TR-FRET).
With `C[C@]12CCC(=O)C=C1CC[C@@H]1[C@@H]2[C@@H](O)C[C@@]2(C=O)[C@H]1CC[C@]2(O)C(=O)CO` the EC50 was 19.6 nM (NR3C2; reporter gene, agonist, luciferase).
For `Cc1nc(Nc2ccc3c(c2)C(C)(C)C(=O)N3C)c2ccccc2n1`, the IC50 was 719 nM (PIK3CD; enzyme activity, inhibitor, ADP detection).
With `NC(=O)c1ncc(N2CCCCC2)nc1Nc1ccc(C2CCN(C[C@H]3CCN(c4ccc5c(c4)C(=O)N(C4CCC(=O)NC4=O)C5=O)C3)CC2)cc1` (stereo partly shown) the Kd was 88 nM (Tyrosine-protein kinase BTK (BTK, Homo sapiens, UniProt Q06187, L528W); binding, SPR).
With `C[C@]12C[C@H](O)[C@H]3[C@@H](CCC4=CC(=O)CC[C@@]43C)[C@@H]1CC[C@@H]2C(=O)CO` the EC50 was 11.3 nM (NR3C2; reporter gene, agonist, luciferase).
The IC50 of `COc1cc2ncnc(Nc3ccc4c(c3)/C(=C/c3ccccc3)C(=O)N4C)c2cc1OC` is reported as 277 nM (PIK3CD; enzyme activity, inhibitor, ADP detection).
`COc1ccccc1C1CCN(c2nc(C3(F)CC3)nc3ccc(N(C)CCN4CCOCC4)cc23)CC1` gave an EC50 of 7460 nM (NTSR1; β-arrestin recruitment, agonist).
`Cc1nc(Nc2ccc3c(c2)/C(=C/c2ccccc2)C(=O)N3Cc2ccccc2)c2ccccc2n1` has an IC50 of 225 nM (PIK3CD; enzyme activity, inhibitor, ADP detection).
The IC50 of `CC(C)Oc1ccc(S(=O)(=O)c2ccc(Oc3cc(OCC(N)=O)c(C(=O)C(Cl)Cl)cc3[N+](=O)[O-])cc2)cc1` is reported as 140 nM ([Pyruvate dehydrogenase (acetyl-transferring)] kinase isozyme 1, mitochondrial (PDK1, Homo sapiens, UniProt Q15118); enzyme activity, inhibitor, ATP luminescence).
For `CCc1ccc(NC(=O)CSc2nc(-c3ccc(C)cc3)nc3c2Cc2c(CO)cnc(C)c2O3)cc1`, the IC50 was 8630 nM (COQ8A; ligand displacement, TR-FRET).
With `Cc1nc(Nc2ccc3c(c2)/C(=C/c2ccccc2Cl)C(=O)N3)c2ccccc2n1` the IC50 was 578 nM (PIK3CD; enzyme activity, inhibitor, ADP detection).
